Results published in ChEMBL document CHEMBL4689842, “EUbOPEN Chemogenomics Library wave 1” (2021).

Test system: HEK-293T
Test: Multiplex assay against HEK293T;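 on Population Tubulin-Different-Phenotype (%): share of the cells with healthy nuclei that show this phenotype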
Format: toxicity, cell-based
Settings: human
Summary of the method: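 Per cents of healthy-nucleus cells form the tubulin, mitochondrial-mass and membrane-permeability phenotype values. Live cells were stained at seeding with Hoechst33342, BioTracker Green Microtubule Cytoskeleton Dye, MitoTracker Red and Annexin V Alexa Fluor 680. After compound addition they were imaged on a CQ1 microscope at 37°C and 5% CO2, and CellPathfinder machine-learning gating split them into Hoechst high-intensity objects or normal cells, normal cells into healthy, pyknosed or fragmented nuclei, and pyknosed cells into mitotic or apoptotic.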

[1] = 12 h, 1 µM, compound concentration 1 uM, replicate 1
[2] = 12 h, 1 µM, compound concentration 1 uM, replicate 2
[3] = 12 h, 10 µM, compound concentration 10 uM, replicate 1
[4] = 12 h, 10 µM, compound concentration 10 uM, replicate 2
[5] = 24 h, 1 µM, compound concentration 1 uM, replicate 1
[6] = 24 h, 1 µM, compound concentration 1 uM, replicate 2
[7] = 24 h, 10 µM, compound concentration 10 uM, replicate 1
[8] = 24 h, 10 µM, compound concentration 10 uM, replicate 2
[9] = 48 h, 1 µM, compound concentration 1 uM, replicate 1
[10] = 48 h, 1 µM, compound concentration 1 uM, replicate 2
[11] = 48 h, 10 µM, compound concentration 10 uM, replicate 1
[12] = 48 h, 10 µM, compound concentration 10 uM, replicate 2

`C=CC(=O)Nc1ccc2ncnc(Nc3ccc(OCc4cccc(F)c4)c(Cl)c3)c2c1.Cc1ccc(S(=O)(=O)O)cc1` was tested, and the “Population Apoptotic (%)” value [1] was 52%, the “Population Fragmented Nuclei (%)” value [1] was 11% and the “Population Healthy Nuclei (%)” value [1] was 38%. For the same molecule, the “Population Hoechst High Intensity Objects (%)” value [1] was 11%, the “Population Mitochondria Different-Phenotype (%)” value [1] was 75% and the “Population Mitotic Cells (%)” value [1] was 47%. For the same molecule, the “Population Normal (%)” value [1] was 88%, the “Population Pyknosed Nuclei (%)” value [1] was 49% and the “Population Tubulin-Different-Phenotype (%)” value [1] was 39%. The “Total Cell Count” value [1] was 304, the “Population Apoptotic (%)” value [2] was 11% and the “Population Fragmented Nuclei (%)” value [2] was 6%. The “Population Healthy Nuclei (%)” value [2] was 45%, the “Population Hoechst High Intensity Objects (%)” value [2] was 2% and the “Population Membrane Permeable-Phenotype (%)” value [2] was 5%. The “Population Mitochondria Different-Phenotype (%)” value [2] was 26%, the “Population Mitotic Cells (%)” value [2] was 88% and the “Population Normal (%)” value [2] was 97%. The “Population Pyknosed Nuclei (%)” value [2] was 47%, the “Population Tubulin-Different-Phenotype (%)” value [2] was 24% and the “Total Cell Count” value [2] was 226. The “Population Apoptotic (%)” value [3] was 51%, the “Population Fragmented Nuclei (%)” value [3] was 10% and the “Population Healthy Nuclei (%)” value [3] was 38%. For the same molecule, the “Population Hoechst High Intensity Objects (%)” value [3] was 12%, the “Population Membrane Permeable-Phenotype (%)” value [3] was 2% and the “Population Mitochondria Different-Phenotype (%)” value [3] was 82%. For the same molecule, the “Population Mitotic Cells (%)” value [3] was 48%, the “Population Normal (%)” value [3] was 87% and the “Population Pyknosed Nuclei (%)” value [3] was 51%. For the same molecule, the “Population Tubulin-Different-Phenotype (%)” value [3] was 44%, the “Total Cell Count” value [3] was 267 and the “Population Apoptotic (%)” value [4] was 49%. For the same molecule, the “Population Fragmented Nuclei (%)” value [4] was 22%, the “Population Healthy Nuclei (%)” value [4] was 21% and the “Population Hoechst High Intensity Objects (%)” value [4] was 8%. For the same molecule, the “Population Membrane Permeable-Phenotype (%)” value [4] was 0%, the “Population Mitochondria Different-Phenotype (%)” value [4] was 27% and the “Population Mitotic Cells (%)” value [4] was 50%. For the same molecule, the “Population Normal (%)” value [4] was 91%, the “Population Pyknosed Nuclei (%)” value [4] was 56% and the “Population Tubulin-Different-Phenotype (%)” value [4] was 27%. The “Total Cell Count” value [4] was 184, the “Population Apoptotic (%)” value [5] was 45% and the “Population Fragmented Nuclei (%)” value [5] was 11%. For the same molecule, the “Population Healthy Nuclei (%)” value [5] was 41%, the “Population Hoechst High Intensity Objects (%)” value [5] was 15% and the “Population Membrane Permeable-Phenotype (%)” value [5] was 3%. The “Population Mitochondria Different-Phenotype (%)” value [5] was 61%, the “Population Mitotic Cells (%)” value [5] was 54% and the “Population Normal (%)” value [5] was 84%. For the same molecule, the “Population Pyknosed Nuclei (%)” value [5] was 47%, the “Population Tubulin-Different-Phenotype (%)” value [5] was 39% and the “Total Cell Count” value [5] was 351. For the same molecule, the “Population Apoptotic (%)” value [6] was 16%, the “Population Fragmented Nuclei (%)” value [6] was 7% and the “Population Healthy Nuclei (%)” value [6] was 63%. The “Population Hoechst High Intensity Objects (%)” value [6] was 2%, the “Population Membrane Permeable-Phenotype (%)” value [6] was 10% and the “Population Mitochondria Different-Phenotype (%)” value [6] was 19%. The “Population Mitotic Cells (%)” value [6] was 83%, the “Population Normal (%)” value [6] was 97% and the “Population Pyknosed Nuclei (%)” value [6] was 28%. For the same molecule, the “Population Tubulin-Different-Phenotype (%)” value [6] was 30%, the “Total Cell Count” value [6] was 279 and the “Population Apoptotic (%)” value [7] was 56%. The “Population Fragmented Nuclei (%)” value [7] was 11%, the “Population Healthy Nuclei (%)” value [7] was 41% and the “Population Hoechst High Intensity Objects (%)” value [7] was 16%. The “Population Mitochondria Different-Phenotype (%)” value [7] was 78%, the “Population Mitotic Cells (%)” value [7] was 43% and the “Population Normal (%)” value [7] was 83%. The “Population Pyknosed Nuclei (%)” value [7] was 47%, the “Population Tubulin-Different-Phenotype (%)” value [7] was 48% and the “Total Cell Count” value [7] was 262. The “Population Apoptotic (%)” value [8] was 48%, the “Population Fragmented Nuclei (%)” value [8] was 17% and the “Population Healthy Nuclei (%)” value [8] was 30%. The “Population Hoechst High Intensity Objects (%)” value [8] was 9%, the “Population Membrane Permeable-Phenotype (%)” value [8] was 2% and the “Population Mitochondria Different-Phenotype (%)” value [8] was 50%. The “Population Mitotic Cells (%)” value [8] was 51%, the “Population Normal (%)” value [8] was 90% and the “Population Pyknosed Nuclei (%)” value [8] was 52%. For the same molecule, the “Population Tubulin-Different-Phenotype (%)” value [8] was 45%, the “Total Cell Count” value [8] was 161 and the “Population Apoptotic (%)” value [9] was 44%. The “Population Fragmented Nuclei (%)” value [9] was 15%, the “Population Healthy Nuclei (%)” value [9] was 47% and the “Population Hoechst High Intensity Objects (%)” value [9] was 13%. The “Population Membrane Permeable-Phenotype (%)” value [9] was 4%, the “Population Mitochondria Different-Phenotype (%)” value [9] was 32% and the “Population Mitotic Cells (%)” value [9] was 55%. The “Population Normal (%)” value [9] was 86%, the “Population Pyknosed Nuclei (%)” value [9] was 37% and the “Population Tubulin-Different-Phenotype (%)” value [9] was 32%. The “Total Cell Count” value [9] was 430, the “Population Apoptotic (%)” value [10] was 4% and the “Population Fragmented Nuclei (%)” value [10] was 6%. The “Population Healthy Nuclei (%)” value [10] was 83%, the “Population Hoechst High Intensity Objects (%)” value [10] was 2% and the “Population Membrane Permeable-Phenotype (%)” value [10] was 11%. For the same molecule, the “Population Mitochondria Different-Phenotype (%)” value [10] was 4%, the “Population Mitotic Cells (%)” value [10] was 96% and the “Population Normal (%)” value [10] was 97%. For the same molecule, the “Population Pyknosed Nuclei (%)” value [10] was 10%, the “Population Tubulin-Different-Phenotype (%)” value [10] was 23% and the “Total Cell Count” value [10] was 512. For the same molecule, the “Population Apoptotic (%)” value [11] was 51%, the “Population Fragmented Nuclei (%)” value [11] was 16% and the “Population Healthy Nuclei (%)” value [11] was 48%. The “Population Hoechst High Intensity Objects (%)” value [11] was 12%, the “Population Membrane Permeable-Phenotype (%)” value [11] was 5% and the “Population Mitochondria Different-Phenotype (%)” value [11] was 46%. The “Population Mitotic Cells (%)” value [11] was 48%, the “Population Normal (%)” value [11] was 87% and the “Population Pyknosed Nuclei (%)” value [11] was 35%. For the same molecule, the “Population Tubulin-Different-Phenotype (%)” value [11] was 38%, the “Total Cell Count” value [11] was 339 and the “Population Apoptotic (%)” value [12] was 60%. The “Population Fragmented Nuclei (%)” value [12] was 13%, the “Population Healthy Nuclei (%)” value [12] was 53% and the “Population Hoechst High Intensity Objects (%)” value [12] was 10%. The “Population Membrane Permeable-Phenotype (%)” value [12] was 8%, the “Population Mitochondria Different-Phenotype (%)” value [12] was 22% and the “Population Mitotic Cells (%)” value [12] was 40%. The “Population Normal (%)” value [12] was 89%, the “Population Pyknosed Nuclei (%)” value [12] was 32% and the “Population Tubulin-Different-Phenotype (%)” value [12] was 46%. For the same molecule, the “Total Cell Count” value [12] was 187.
